A short description of test [1]: Inhibition of beta-lactamase VIM4 (unknown origin) expressed in Escherichia coli BL21(DE3) using imipenem as substrate by measuring substrate hydrolysis at 200 uM by spectrophotometric analysis. The method in brief: (§1)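 Purified enzyme (overproduced in E. coli BL21(DE3), pET-9a; ion-exchange and gel filtration), 1-70 nM final. Reporter substrate 150 μM imipenem, read at 300 nm, 30 °C, 50 mM HEPES pH 7.5. Single-point screen at 100 or 200 μM; Ki from v0/vi vs [I] (0.5–1,000 μM final) assuming competitive inhibition, or Dixon plot. Triplicate.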

Test [2] is described as follows: Inhibition of beta-lactamase L1 (unknown origin) expressed in Escherichia coli BL21(DE3) using nitrocefin as substrate by measuring substrate hydrolysis at 200 uM preincubated for 30 mins by spectrophotometric analysis.
Test [3] in a line: Inhibition of beta-lactamase VIM2 (unknown origin) expressed in Escherichia coli BL21(DE3) using imipenem as substrate by measuring substrate hydrolysis at 200 uM by spectrophotometric analysis. The method in brief: as §1
The nature of test [4]: Inhibition of beta-lactamase VIM4 (unknown origin) expressed in Escherichia coli BL21(DE3) using imipenem as substrate by measuring substrate hydrolysis at 100 uM by spectrophotometric analysis. The method in brief: as §1
A short description of test [5]: Inhibition of beta-lactamase L1 (unknown origin) expressed in Escherichia coli BL21(DE3) using nitrocefin as substrate by measuring substrate hydrolysis at 100 uM preincubated for 30 mins by spectrophotometric analysis. The method in brief:
(§2)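 Enzyme 0.2–0.8 nM in 25 mM HEPES pH 7.5 with 50 μM ZnCl2 final, pre-incubated 30 min at 21 °C with inhibitor (100 μM screen). Nitrocefin 100 μM final, read at 482 nm, 30 °C. Residual activity vs three uninhibited samples; Ki (1–100 μM inhibitor) from Hanes linearization, competitive model. Triplicate.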

Test [6] can be described thus: Inhibition of beta-lactamase NDM1 (unknown origin) expressed in Escherichia coli BL21(DE3) using cefotaxime/nitrocefin as substrate by measuring substrate hydrolysis at 100 uM by spectrophotometric analysis.
Test [7] can be described thus: Inhibition of beta-lactamase IMP-1 (unknown origin) expressed in Escherichia coli BL21(DE3) using imipenem as substrate by measuring substrate hydrolysis at 100 uM by spectrophotometric analysis. The method in brief: as §1
Test [8] in a line: Inhibition of beta-lactamase VIM2 (unknown origin) expressed in Escherichia coli BL21(DE3) using imipenem as substrate by measuring substrate hydrolysis at 100 uM by spectrophotometric analysis. The method in brief:
as §1

Test [9] in a line: Inhibition of beta-lactamase NDM1 (unknown origin) expressed in Escherichia coli BL21(DE3) using cefotaxime/nitrocefin as substrate by measuring substrate hydrolysis at 200 uM by spectrophotometric analysis.
Test [10] can be described thus: Inhibition of beta-lactamase NDM1 (unknown origin) expressed in Escherichia coli BL21(DE3) using cefotaxime/nitrocefin as substrate by measuring substrate hydrolysis by spectrophotometric analysis. The method in brief:
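His-tagged enzyme from E. coli BL21(DE3) pET-15b, affinity-purified, 1-70 nM final. Reporter substrate 120 μM cefotaxime (260 nm) or 100 μM nitrocefin (482 nm), 30 °C, 50 mM HEPES pH 7.5. Inhibitor 0.5–1,000 μM final; competitive Ki from v0/vi vs [I] slope or Dixon plot. Triplicate.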

Test [11] is described as follows: Inhibition of beta-lactamase IMP-1 (unknown origin) expressed in Escherichia coli BL21(DE3) using imipenem as substrate by measuring substrate hydrolysis at 200 uM by spectrophotometric analysis. The method in brief: as §1
Test [12] can be described thus: Inhibition of beta-lactamase NDM-1 (unknown origin) expressed in Escherichia coli LZ2310 assessed as potentiation of ceftazidime antibacterial activity by measuring ceftazidime induced diameter of inhibition zone at 40 uM incubated for 18 hrs by disk diffusion method (reference value: 15 mm). The method in brief:
(§3)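 Efflux-deficient E. coli LZ2310 (NorE, MdfA, AcrA knocked out) carrying pLB-II with the cloned MBL gene. Mueller-Hinton, CLSI disk diffusion; antibiotic disks (30 µg cefoxitin for VIM-2, 10 µg ampicillin for VIM-4, 30 µg ceftazidime for NDM-1/IMP-1) loaded with inhibitor in DMSO (≤15 µL). Zone diameter after 18 h, 35 ± 1 °C; DMSO and 220 µg EDTA controls. Triplicate.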

Test [13] is described as follows: Inhibition of beta-lactamase CphA (unknown origin) expressed in Escherichia coli BL21(DE3) using imipenem as substrate by measuring substrate hydrolysis at 100 uM by spectrophotometric analysis. The method in brief: (§4)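 Enzyme 0.2–0.8 nM in 15 mM cacodylate pH 6.5, no added zinc, pre-incubated 30 min at 21 °C with inhibitor (100 μM screen). Imipenem substrate added from 10 mM stock; hydrolysis at 300 nm, 30 °C. Residual activity vs three uninhibited samples; Ki (1–100 μM inhibitor) by Hanes linearization, competitive model. Triplicate.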

A short description of test [14]: Inhibition of beta-lactamase VIM2 (unknown origin) expressed in Escherichia coli BL21(DE3) using imipenem as substrate by measuring substrate hydrolysis by spectrophotometric analysis. The method in brief:
as §1

Test [15] can be described thus: Inhibition of beta-lactamase L1 (unknown origin) expressed in Escherichia coli BL21(DE3) using nitrocefin as substrate by measuring substrate hydrolysis preincubated for 30 mins by spectrophotometric analysis. The method in brief: as §2
A short description of test [16]: Inhibition of beta-lactamase VIM-2 (unknown origin) expressed in Escherichia coli LZ2310 assessed as potentiation of cefoxitin antibacterial activity by measuring cefoxitin induced diameter of inhibition zone at 40 uM incubated for 18 hrs by disk diffusion method (reference value: 14 mm). The method in brief: as §3
Background: A growth-free zone around the sample is the usual read-out of agar diffusion tests.

Test [17] is described as follows: Inhibition of beta-lactamase VIM4 (unknown origin) expressed in Escherichia coli BL21(DE3) using imipenem as substrate by measuring substrate hydrolysis by spectrophotometric analysis. The method in brief:
as §1

Test [18] can be described thus: Inhibition of beta-lactamase CphA (unknown origin) expressed in Escherichia coli BL21(DE3) using imipenem as substrate by measuring substrate hydrolysis by spectrophotometric analysis. The method in brief:
as §4

Test [19] can be described thus: Inhibition of beta-lactamase IMP-1 (unknown origin) expressed in Escherichia coli BL21(DE3) using imipenem as substrate by measuring substrate hydrolysis by spectrophotometric analysis. The method in brief:
as §1

Molecules are shown by their SMILES. The source made the active and inactive calls. The calls are words filed in the database; no cut-off is given here.

A word on the inhibition: it is how much of the control response was suppressed. As to `Oc1ccc(/C=N/n2c(-c3ccc(OCc4ccccc4)cc3)n[nH]c2=S)c(O)c1`, the inhibition result in test [1], in test [2], in test [3], in test [4], in test [5] and in test [8] was “inactive” throughout. For the same compound, the values for the inhibition in test [6] and in test [7] were 42% and 62%, respectively.
Consider `Fc1cccc(-c2n[nH]c(=S)n2/N=C/c2ccc(OCc3ccccc3)cc2)c1`, for which the inhibition result in test [1], in test [2], in [3], in [4], in test [5] and in test [9] was “inactive” in each case. Also, the inhibition entry in test [6] and in test [8] was “inactive” in each case. Moreover, the inhibition in test [7] came to 60%.
As usually defined, the Ki is a dissociation constant, usually derived from enzyme kinetics or from competition with a known ligand. A lower Ki goes with tighter binding. Take `S=c1[nH]nc(-c2cccc(Cl)c2)n1/N=C/c1ccc(OCc2ccccc2)cc1`: the Ki in test [10] stood at 6700 nM. Also, the inhibition entry in test [11], in test [3], in [7] and in test [8] was “inactive” each time. The values for the inhibition in test [4] and in test [5] were 35% and 60%, respectively. For the same compound, in test [12], the inhibition zone (IZ) is 15 mm.
For the compound `O=C(O)c1ccccc1/C=N/n1c(CCc2ccccc2)n[nH]c1=S`, the inhibition stood at 56% in test [4], 50% in test [13] and 37% in test [7]. The values for the Ki in [14] and in [15] were 7000 nM and 4000 nM, respectively. Further, the results for the inhibition zone (IZ) in [12] and in [16] were 15 mm and 14 mm, respectively. Besides, the inhibition result in test [9] and in [6] was “inactive” throughout.
Consider `Cc1ccccc1-c1n[nH]c(=S)n1/N=C/c1cnc[nH]1`, for which the inhibition result in test [1], in test [11], in test [2], in test [3], in test [4] and in test [5] was “inactive” in each case. For the same compound, the inhibition result in test [9], in test [6], in [7] and in [8] was “inactive” in each case. This compound also yielded an inhibition in [13] of 36%.
`S=c1[nH]nc(C(c2ccccc2)c2ccccc2)n1/N=C/c1ccc(OCc2ccccc2)cc1`: the inhibition result in test [1], in test [2], in test [3], in test [4], in test [5] and in test [8] was “inactive” throughout. Also, the inhibition in test [11] was 50%; in [9], 60%.
On to `O=C(O)c1ccccc1/C=N/n1c(-c2ccc(OCc3ccccc3)cc2)n[nH]c1=S`, for which the inhibitory constant (Ki) came to 2800 nM in test [10], 900 nM in [14], 400 nM in [15] and 1000 nM in [17]. The inhibition zone (IZ) in test [12] is 15 mm; in [16], 14 mm. In test [7], this compound had an inhibition of 62%.
As to `O=C(O)c1ccccc1/C=N/n1c(CC(c2ccccc2)c2ccccc2)n[nH]c1=S`, the Ki in test [18] came out at 15000 nM; in test [10], 2700 nM; in test [14], 25400 nM; in [15] it was 2400 nM; in test [17], 5600 nM. The inhibition result in test [11] and in test [7] was “inactive” throughout. Further, the inhibition zone (IZ) in test [12] worked out at 15 mm.
Consider `O=C(O)c1ccccc1/C=N/n1c(-c2cccc(C(F)(F)F)c2)n[nH]c1=S`, for which the inhibition in test [11] amounted to 50%; in test [13], 35%; in test [5], 40%. Further, the inhibition result in test [3] and in test [8] was “inactive” throughout. Moreover, the inhibition zone (IZ) in test [12] was found to be 15 mm. This compound also returned a Ki in [17] of 1600 nM.
For the compound `Oc1ccc(/C=N/n2c(-c3cccc(F)c3)n[nH]c2=S)c(O)c1`, the values for the Ki in test [10] and in [17] were 11700 nM and 4000 nM, respectively. Besides, the inhibition result in [11], in [3], in test [7] and in test [8] was “inactive” each time. In test [5], this compound showed an inhibition of 25%. Moreover, the inhibition zone (IZ) in test [12] was 15 mm.
`S=c1[nH]nc(-c2cccc(Br)c2)n1/N=C/c1ccc(OCc2ccccc2)cc1`: the inhibition result in test [1], in test [11], in [3], in [4], in test [9] and in [6] was “inactive” each time. The inhibition entry in test [7] and in [8] was “inactive” throughout. The compound also yielded an inhibition in test [5] of 15%.
With `O=C(O)c1ccccc1/C=N/n1c(COc2ccc3ccccc3c2)n[nH]c1=S`, the Ki in [10] came to 2400 nM; in test [14], 2000 nM; in test [17], 3000 nM. In addition, the inhibition worked out at 42% in [13], 60% in test [5] and 35% in [7]. For the same compound, the figures for the inhibition zone (IZ) in test [12] and in [16] were 15 mm and 14 mm, respectively.
Regarding `S=c1[nH]nc(-c2ccc(OCc3ccccc3)cc2)n1/N=C/c1ccc(OCc2ccccc2)cc1`, the inhibition entry in [1], in [2], in test [3], in test [4], in test [5] and in test [8] was “inactive” in each case. Further, the figures for the Ki in test [10] and in [19] were 3200 nM and 2200 nM, respectively.
Turning to `S=c1[nH]nc(Cc2ccccc2)n1/N=C/c1ccc(OCc2ccccc2)cc1`, the inhibition result in test [1], in test [11], in [3], in test [4], in test [9] and in test [6] was “inactive” each time. In addition, the inhibition result in test [7] and in [8] was “inactive” throughout. In test [18], the Ki was 5500 nM. Also, in [5], the inhibition turned out to be 31%.
